From ChEMBL document CHEMBL1938295, “Synthesis of substituted benzimidazolyl curcumin mimics and their anticancer activity” (Bioorg Med Chem Lett, 2012) come the findings set out here.

Each structure is given as a SMILES string. pIC50: −log10 of the molar value.

Holding throughout (type): functional, cell-based
The subject of assay [1] is SH-SY5Y. The assay can be described thus: Cytotoxicity against human SH-SY5Y cells after 24 to 48 hrs by MTT assay. The gist of the method: (§1)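 Treatment began 24 h after seeding. Compounds were dissolved in DMSO and diluted in DMEM to final 1, 5, 10, 20 and 40 μM, then incubated 24 or 48 h. MTT (0.5 mg/ml) was added for 3 h at 37 °C, formazan dissolved in DMSO, and absorbance read at 595 nm. Each assay was run in triplicate. IC50 came from nonlinear regression of a sigmoid dose-response curve, accepted when R^2 >0.95.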

The subject of assay [2] is NCI-H460. The assay can be described thus: Cytotoxicity against human H460 cells after 24 to 48 hrs by MTT assay. Summed up:
as §1

Assay [3] relates to HepG2. The assay is described as follows: Cytotoxicity against human HepG2 cells after 24 to 48 hrs by MTT assay. Summed up: as §1
(Formazan colour is commonly taken as a measure of viable cells.)

Assay [4] concerns MCF7. The assay is described as follows: Cytotoxicity against human MCF7 cells after 24 to 48 hrs by MTT assay.

What is called pIC50 is the negative decadic logarithm of the IC50, by convention in mol/L. Low readings indicate a high IC50, high ones a low IC50. Turning to `COc1cc(/C=C/C(=O)/C=C/c2nc3ccccc3n2C)ccc1O`, the pIC50 was 5.33 in assay [1], 5.15 in assay [2], 5.54 in assay [3] and 5.43 in assay [4].
Consider `COc1cc(/C=C/C(=O)/C=C/c2nc3cc(C)ccc3n2C)ccc1O`, for which the pIC50 was 5.33 in assay [1], 5.11 in assay [2], 5.38 in assay [3] and 5.35 in assay [4].
As for `COc1cc(/C=C/C(=O)/C=C/c2nc3c(C)cccc3n2C)ccc1O`, the pIC50 in assay [1] was 6.00; in assay [2], 5.52; in assay [3], 5.72; in assay [4], 5.46.
With `COc1cc(/C=C/C(=O)/C=C/c2nc3c(C)c(C)ccc3n2C)ccc1O`, the pIC50 is 4.72 in assay [1], 4.50 in assay [2], 5.07 in assay [3] and 4.85 in assay [4].
The corresponding values for `COc1ccc2c(c1)nc(/C=C/C(=O)/C=C/c1ccc(O)c(OC)c1)n2C` are 5.32, 4.90, 5.42 and 5.41.
The like results for `COc1cc(/C=C/C(=O)/C=C/c2nc3cc(Cl)ccc3n2C)ccc1O` were, in that order, 5.33, 5.05, 5.40 and 5.36.
The corresponding values for `COc1cc(/C=C/C(=O)/C=C/c2nc3cc([N+](=O)[O-])ccc3n2C)ccc1O` are 5.34, 5.17, 5.43 and 5.43.
For `COc1cc(/C=C/C(=O)/C=C/c2nc3cc(O)ccc3n2C)ccc1O`, the pIC50 in assay [1] was 5.32; in assay [2] it was 5.12; in assay [3], 5.44; in assay [4], 5.54.
The like results for `COc1ccc(/C=C/C(=O)/C=C/c2nc3ccccc3n2C)cc1O` were, in that order, 5.32, 5.16, 5.54 and 5.44.
The corresponding values for `COc1ccc(/C=C/C(=O)/C=C/c2nc3cc(C)ccc3n2C)cc1O` are 5.32, 5.11, 5.48 and 5.44.
`COc1ccc(/C=C/C(=O)/C=C/c2nc3c(C)cccc3n2C)cc1O`: the pIC50 in assay [1] was 4.72; in assay [2], 4.60; in assay [3], 4.83; in assay [4] it was 5.13.
The corresponding values for `COc1ccc(/C=C/C(=O)/C=C/c2nc3c(C)c(C)ccc3n2C)cc1O` are 5.32, 5.14, 5.41 and 5.46.
With `COc1ccc2c(c1)nc(/C=C/C(=O)/C=C/c1ccc(OC)c(O)c1)n2C`, the pIC50 was 5.32 in assay [1], 4.93 in assay [2], 5.38 in assay [3] and 5.43 in assay [4].
The corresponding values for `COc1ccc(/C=C/C(=O)/C=C/c2nc3cc(Cl)ccc3n2C)cc1O` are 5.32, 5.14, 5.39 and 5.46.
The like results for `COc1ccc(/C=C/C(=O)/C=C/c2nc3cc([N+](=O)[O-])ccc3n2C)cc1O` were, in that order, 5.09, 4.98, 5.34 and 5.32.
The corresponding values for `COc1ccc(/C=C/C(=O)/C=C/c2nc3cc(O)ccc3n2C)cc1O` are 5.34, 5.14, 5.43 and 5.72.
Turning to `COc1cc(/C=C/C(=O)CC(=O)/C=C/c2ccc(O)c(OC)c2)ccc1O` [CURCUMIN], the pIC50 in assay [1] was 3.98; in assay [2] it was 4.29; in assay [3] it was 4.06; in assay [4], 4.30.
Turning to `CC(=O)O[C@H]1C(=O)[C@@]2(C)[C@H]([C@H](OC(=O)c3ccccc3)[C@]3(O)C[C@H](OC(=O)[C@H](O)[C@@H](NC(=O)c4ccccc4)c4ccccc4)C(C)=C1C3(C)C)[C@]1(OC(C)=O)CO[C@@H]1C[C@@H]2O` [PACLITAXEL], the pIC50 is 8.40 in assay [1], 8.10 in assay [2] and 8.15 in assay [3].
